Test: Toxicity liver stage against HepG2, at 10uM
Type: cell-based
Parameters: test concentration 10 uM, cell line HepG2-A16-CD81EGFP
Conditions: human, HepG2-A16-CD81EGFP cells; read-out: INHIBITION
Method in brief: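 Uninfected HepG2-A16-CD81EGFP cells, 3 × 10^3 per well, 1536-well, plated on prespotted compound at 10 μM final, parasite-free screening media added to match infected plates; puromycin 10 μM positive, DMSO 0.5% negative; run in parallel with 48 h PbLuc assay at 37 °C, 5% CO2; viability by CellTiter-Glo luminescence, normalized to controls.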

| Compound | cytotoxicity at 10 µM |
| --- | --- |
| c1ccc(-c2cnn3cc(CN4CCC5(CCO5)CC4)cnc23)cc1 | 1.64% |
| c1cnc(-c2nn3c(CN4CCCCCC4)nnc3s2)cn1 | 10.8% |
| O=C(CCc1ccccc1Cl)NS(=O)(=O)c1ccc2c(c1)OCCO2 | -6.69% |
| COc1c(CNC(C)C(=O)NC2CCCC2)c(C)nn1C (configuration not stated) | -8.45% |
| CN(C)S(=O)(=O)NC1CCCc2c1cnn2-c1ccc(C(C)(C)C)cc1 (configuration not stated) | 42.5% |
| Cc1nn(C)c2cnn(CC(=O)NCCc3ccccc3)c12 | 13.4% |
| O=C(O)[C@@]12CN(c3cnccn3)C[C@@H]1CN(C1CCOCC1)C2 | 1.92% |
| CCOc1ccc(Cl)c(C(=O)NCCc2ncc[nH]2)n1 | -11.2% |
| CNC(=O)C1Cn2ccnc2C2(CCN(c3ccc(C)nn3)CC2)O1 (configuration not stated) | -137% |
| NCC1Cc2cc(F)cc(-c3cnccn3)c2O1 (configuration not stated) | -9.78% |
| Cc1ccc(CNC(=O)NCC(=O)N2CCCC2)c(N2CCCC2)c1 | 5.84% |
| Cc1cc(C)c(C(=O)N(C)CCN(C)C(=O)c2[nH]c(C)cc2C)[nH]1 | -1.91% |
| CC(C)NC(=O)N1CCC2(CC1)CC[C@@]1(C(=O)N(C)C)CN(C)C[C@@H]21 | -108% |
| CC[C@@]1(O)CCN(C(=O)c2ccsc2)C[C@H]1O | -9.35% |
| CCn1ccnc1CN1CCN(C(C)C(=O)N2CCCC2)CC1 (configuration not stated) | -3.97% |
| NC(=O)C1CCCN1Cc1cccc(NC(=O)c2cc(Cl)cc(Cl)c2)c1 (configuration not stated) | 21.3% |
| COCCn1c(=O)n(C)c(=O)c2ccc(C3CCC(CN)CC3)nc21 (configuration not stated) | -0.2% |
| CNS(=O)(=O)CC(=O)N(Cc1c(F)cccc1Cl)C1CC1 | 4.71% |
| CCc1ncc2c(n1)CN(Cc1cc(C)on1)CC2 | -16.7% |
| N#Cc1ccc(NCCS(=O)(=O)N2CCc3ccccc32)nc1 | -8.69% |
| Cn1cc(C#N)cc1C(=O)Nc1ccc(CN2CCOCC2)cn1 | -6.68% |

| Compound | cytotoxicity at 10 µM |
| --- | --- |
| COCCc1ncc(CNC2(c3ccc(Cl)cc3)CC2)cn1 | -17.3% |
| Cc1cc(N2CCC(N(C)C(=O)c3ccc(C#N)cc3)CC2)nc(C)n1 | 26.7% |
| COCCN1C[C@@H](C)[C@@]2(COCCN(C(=O)c3ccccn3)C2)C1 | 9.58% |
| CCN1CC(Oc2ccc(Cl)cc2)=NC(SCC(=O)c2ccccc2)=N1 | 0.515% |
| Cc1noc(CNc2ccc(OC(F)F)cc2OC(F)F)n1 | 1.85% |
| c1cnc(N2CCC3(CCCN(CC4CCCCC4)C3)C2)cn1 (configuration not stated) | -1.62% |
| COc1ccc(Cn2nnnc2SCC2CCCN(C)C2)cc1 (configuration not stated) | -1.33% |
| Cc1cnc(N2CCN(C)CC2)nc1-c1ccnn1C | 6.3% |
| CCC(CO)N(Cc1ccsc1)Cc1c(C)nn(C)c1Cl (configuration not stated) | 17.8% |
| Cc1nc(C)n(C2CCCN(C(=O)c3cccnc3NC(C)C)C2)n1 (configuration not stated) | -2.28% |
| CCC(=O)c1ccc(OCC(=O)N2CCNCC2C(=O)NC2CC2)cc1 (configuration not stated) | -3.28% |
| O=C(c1[nH]nc2c1CCCC2)N1CCC(OCCN2CCCCC2)C1 (configuration not stated) | -4.52% |
| O=C(C1=CCCC1)N1C[C@H]2CCC[C@@]2(COCc2ccncc2)C1 | 2.78% |
| Cc1cc(C)n(C2CCCN(C(=O)CCNS(C)(=O)=O)C2)n1 (configuration not stated) | 6.62% |
| CCc1ccc(CN(CC)Cc2ccc(S(=O)(=O)NC)cc2)cc1 | -8.55% |
| Cc1nc(S(=O)(=O)NCCC(=O)NCc2ccc(C#N)cc2)cn1C | 5.17% |
| O=C(NCc1ccccn1)[C@]12COC[C@H]1CN(Cc1ccsc1)C2 | 4.91% |
| O=C(c1ccc[nH]1)N1CCc2c(COCc3ccncc3)cncc2C1 | 14.7% |
| CCC(C)N1CCC2(CC1)CN(c1cncnc1)C(=O)CO2 (configuration not stated) | -0.414% |
| c1cc(-c2n[nH]cc2-c2ccnc(N3CCCC3)n2)ccn1 | -0.779% |
| CCCN(CC(=O)N1CCNCC1)C(=O)c1cccc(Cl)c1 | 10.7% |

| Compound | cytotoxicity at 10 µM |
| --- | --- |
| Cc1cc(C)n(CC2CCCN2C(=O)Cc2csc(C)n2)n1 (configuration not stated) | 9.3% |
| COC(=O)CCNC(=O)c1cccc(C(=O)N(C)c2ccccc2)c1 | -2.69% |
| Cc1cccc(CN2C[C@@H](CN3CCCN(C)CC3)[C@@H](CO)C2)n1 | -7.57% |
| Cc1ccc(N2CCCC(N(C)Cc3ccccn3)C2)nn1 (configuration not stated) | -4.01% |
| CCC1(O)CCCN(c2ncnc3c2c(C)nn3C)C1 (configuration not stated) | 2.14% |
| CC(C)CN1CCCC1c1ccc(C(=O)Nc2cccnc2)s1 (configuration not stated) | -6.79% |
| COCCNC(=O)Nc1ccc(-c2nc(C(C)C)no2)cc1 | 0.0793% |
| Cc1ccccc1CN(C)C(=O)CN1CCOC(Cn2cncn2)C1 (configuration not stated) | -1.07% |
| Cc1nn(C)c(N(C)C)c1CNCc1ccc(OCC(N)=O)cc1 | 1.25% |
| Cc1ncc(CNC(=O)NCC(C)Oc2ccccc2F)s1 (configuration not stated) | -7.16% |
| N#CC1C(=O)Nc2c(cnn2C2CCCC2)C12CCCCC2 (configuration not stated) | 8.46% |
| CC(C)OCCN1CCC(Nc2ncccn2)CC1 | -1% |
| O=C(C1CC1)N1CCC2(CC1)CNCc1ccccc12 | 1.79% |
| O=C(C1=NN(Cc2ccccc2)c2ccccc2S1(=O)=O)N1CCCC1 | -4.65% |
| COc1cccc(N2CCN(Cc3nccn3C(C)C)CC2=O)c1 | 1.85% |
| CCOc1ccc(NC(C)C(=O)Nc2cc(C)no2)cc1 (configuration not stated) | 7.04% |
| CCc1ncc(C(=O)NC(C)(C)CC)s1 | -0.343% |
| Cc1cnn(C2CN(Cc3nnc(Cc4ccccc4)o3)C2)c1 | 4.4% |
| CC(C)Cn1cnnc1C1CCCN1C(=O)OC(C)(C)C (configuration not stated) | 0.514% |
| COc1ccccc1C(=O)N1CCNCC1C(N)=O (configuration not stated) | 1.96% |
| Cc1n[nH]c(C2CN(C(=O)c3ccc4c(c3)CCCC4)CCO2)n1 (configuration not stated) | -10.8% |

| Compound | cytotoxicity at 10 µM |
| --- | --- |
| O=C(NCc1ccco1)[C@@]12CCO[C@@H]1CCN(Cc1nccs1)C2 | 14.6% |
| O=C(N1CCOCC1)N1CCN(c2ccc(Cl)nn2)C(=O)C1 | 8.57% |
| CC(C)c1nnc2sc(CC3CCS(=O)(=O)CC3)nn12 | 4.62% |
| c1ccc(OCc2n[nH]c3c2CN(CC2CC2)C3)nc1 | 7.49% |
| COCC(=O)N1CCN(Cc2nnc(C(C)(C)C)o2)CC1 | 7.66% |
| Cn1cc(CNC2CCOCC2)c(-c2cc3ccccc3o2)n1 | -45.1% |
| Cc1cc(C(=O)N2CCN(Cc3ccsc3)CC2)n(C)n1 | 1.98% |
| CC(C)n1c(C(=O)N2CCCC2)nc2c1CCN(c1ncccn1)C2 | -6.72% |
| O=C(NC[C@]1(O)CN(Cc2ncccc2F)C[C@H]1O)c1cc[nH]n1 | -6.07% |
| CC(NC(=O)CN(C)C(C)C)c1ccc(Oc2cccnc2)c(F)c1 (configuration not stated) | 2% |
| O=C(c1coc2ccccc12)N1CCS(=O)(=O)CC1 | 2.64% |
| CS(=O)(=O)c1ccc(CNC[C@H]2COCc3nc4cccnc4n32)cc1 | -0.505% |
| Cc1nccn1-c1ccc(N2CCC(N[C@H](C)C(C)C)CC2)cc1 | -6.39% |
| COc1ccc(NC(=O)C(c2ccc(OC)cc2)N2CCOCC2)cc1 (configuration not stated) | -3.39% |
| Fc1ccccc1OCCc1cc(C2CCNC2)n[nH]1 (configuration not stated) | -26.8% |
| O=C(Nc1ccccn1)C1CCN(Cc2cc3c(cc2O)OCO3)CC1 | 7.19% |
| CC(CCc1ccccc1)NC(=O)CNCCCN(C)C (configuration not stated) | -3.83% |
| Cc1ncsc1C(=O)NC1CCN(CC(=O)NCc2ccccc2)CC1 | -4.62% |
| O=S(=O)(c1cc(F)cc(F)c1)N1CCC(Oc2ccc(Cl)cn2)CC1 | -4.63% |

Reference: ChEMBL document CHEMBL4513216, “Probing the Open Global Health Chemical Diversity Library for Multistage-Active Starting Points for Next-Generation Antimalarials” (ACS Infect Dis, 2020)
